Article PMC4969713 (Journal of Alzheimer's Disease, 2016)
“Also recorded” adds a separate entry of the source. Structures can show the parent of a compound that is named as a salt.

Tests used:
[1] = molecular target: Adrenergic α2B (Homo sapiens, UniProt P18089); assay: Radioligand competition, adrenergic α2B; format: binding
[2] = tested on: BALB/c mice; assay: Passive avoidance, MK-801-induced amnesia, mice; format: in vivo
[3] = tested on: male SHK mice; assay: Apomorphine-induced disruption of pre-pulse inhibition; format: in vivo; conditions: IP
Method in brief: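 Male SHK mice received apomorphine as the pro-psychotic agent to disrupt pre-pulse inhibition. Groups: untreated control, apomorphine alone, haloperidol 1 mg/kg as positive control, and test compound at several doses. Groups were compared with the apomorphine-only group by Student test.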

[4] = molecular target: 5-HT7 receptor (Homo sapiens, UniProt P34969); assay: Radioligand binding competition, 5-HT7
Chain of 5-HT7 receptor (P34969 whole entry): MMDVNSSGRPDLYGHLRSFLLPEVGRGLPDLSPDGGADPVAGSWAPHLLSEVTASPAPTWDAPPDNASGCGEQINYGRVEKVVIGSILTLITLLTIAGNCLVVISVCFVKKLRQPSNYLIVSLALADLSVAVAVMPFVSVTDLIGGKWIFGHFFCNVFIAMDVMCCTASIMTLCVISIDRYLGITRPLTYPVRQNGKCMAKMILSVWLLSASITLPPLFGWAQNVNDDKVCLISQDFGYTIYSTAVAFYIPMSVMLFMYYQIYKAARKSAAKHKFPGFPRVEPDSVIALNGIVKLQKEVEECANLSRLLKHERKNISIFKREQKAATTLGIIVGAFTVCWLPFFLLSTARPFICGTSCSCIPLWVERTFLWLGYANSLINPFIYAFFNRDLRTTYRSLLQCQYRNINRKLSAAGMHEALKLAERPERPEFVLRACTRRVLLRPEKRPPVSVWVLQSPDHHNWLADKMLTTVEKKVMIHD

[5] = Stability in aqueous solutions; format: physicochemical; conditions: 72 h, room temperature
Method in brief: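 Test compound was incubated for 72 h at room temperature. Media were distilled water, salt solution at pH 4.0 or pH 7.0, and physiological solution at pH 7.4. Read-out was the fraction of the original concentration remaining.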

[6] = tested on: Monkeys (Macaca mulatta); assay: Q-T interval, monkeys; format: in vivo; conditions: 1 mg/kg IV; not affected
[7] = Stability in human blood plasma; format: in vitro ADME; conditions: 30-min incubation, room temperature
[8] = molecular target: 5-HT2A receptor (Homo sapiens, UniProt P28223); assay: Radioligand binding competition, 5-HT2A
Chain of 5-HT2A receptor (P28223 whole entry): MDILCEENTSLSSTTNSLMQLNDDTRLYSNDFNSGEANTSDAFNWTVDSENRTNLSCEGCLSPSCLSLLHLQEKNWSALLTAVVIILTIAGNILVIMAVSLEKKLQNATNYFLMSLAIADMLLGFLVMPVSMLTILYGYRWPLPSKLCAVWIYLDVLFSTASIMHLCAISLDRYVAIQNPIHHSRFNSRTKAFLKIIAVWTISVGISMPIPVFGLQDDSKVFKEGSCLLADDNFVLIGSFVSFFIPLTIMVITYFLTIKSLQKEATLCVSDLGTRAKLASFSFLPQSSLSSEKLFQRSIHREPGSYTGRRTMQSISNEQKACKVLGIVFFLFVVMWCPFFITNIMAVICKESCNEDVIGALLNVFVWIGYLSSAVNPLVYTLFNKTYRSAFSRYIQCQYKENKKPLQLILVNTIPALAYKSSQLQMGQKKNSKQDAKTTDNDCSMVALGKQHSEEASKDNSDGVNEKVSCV

[9] = molecular target: CYP2C9 (Homo sapiens, UniProt P11712); assay: Metabolism by recombinant CYP2C9; format: in vitro ADME
[10] = molecular target: hNav1.5 (Homo sapiens, UniProt Q14524); assay: Cardiac channel inhibition, hNav1.5; format: cell-based
Chain of hNav1.5 (Q14524 whole entry): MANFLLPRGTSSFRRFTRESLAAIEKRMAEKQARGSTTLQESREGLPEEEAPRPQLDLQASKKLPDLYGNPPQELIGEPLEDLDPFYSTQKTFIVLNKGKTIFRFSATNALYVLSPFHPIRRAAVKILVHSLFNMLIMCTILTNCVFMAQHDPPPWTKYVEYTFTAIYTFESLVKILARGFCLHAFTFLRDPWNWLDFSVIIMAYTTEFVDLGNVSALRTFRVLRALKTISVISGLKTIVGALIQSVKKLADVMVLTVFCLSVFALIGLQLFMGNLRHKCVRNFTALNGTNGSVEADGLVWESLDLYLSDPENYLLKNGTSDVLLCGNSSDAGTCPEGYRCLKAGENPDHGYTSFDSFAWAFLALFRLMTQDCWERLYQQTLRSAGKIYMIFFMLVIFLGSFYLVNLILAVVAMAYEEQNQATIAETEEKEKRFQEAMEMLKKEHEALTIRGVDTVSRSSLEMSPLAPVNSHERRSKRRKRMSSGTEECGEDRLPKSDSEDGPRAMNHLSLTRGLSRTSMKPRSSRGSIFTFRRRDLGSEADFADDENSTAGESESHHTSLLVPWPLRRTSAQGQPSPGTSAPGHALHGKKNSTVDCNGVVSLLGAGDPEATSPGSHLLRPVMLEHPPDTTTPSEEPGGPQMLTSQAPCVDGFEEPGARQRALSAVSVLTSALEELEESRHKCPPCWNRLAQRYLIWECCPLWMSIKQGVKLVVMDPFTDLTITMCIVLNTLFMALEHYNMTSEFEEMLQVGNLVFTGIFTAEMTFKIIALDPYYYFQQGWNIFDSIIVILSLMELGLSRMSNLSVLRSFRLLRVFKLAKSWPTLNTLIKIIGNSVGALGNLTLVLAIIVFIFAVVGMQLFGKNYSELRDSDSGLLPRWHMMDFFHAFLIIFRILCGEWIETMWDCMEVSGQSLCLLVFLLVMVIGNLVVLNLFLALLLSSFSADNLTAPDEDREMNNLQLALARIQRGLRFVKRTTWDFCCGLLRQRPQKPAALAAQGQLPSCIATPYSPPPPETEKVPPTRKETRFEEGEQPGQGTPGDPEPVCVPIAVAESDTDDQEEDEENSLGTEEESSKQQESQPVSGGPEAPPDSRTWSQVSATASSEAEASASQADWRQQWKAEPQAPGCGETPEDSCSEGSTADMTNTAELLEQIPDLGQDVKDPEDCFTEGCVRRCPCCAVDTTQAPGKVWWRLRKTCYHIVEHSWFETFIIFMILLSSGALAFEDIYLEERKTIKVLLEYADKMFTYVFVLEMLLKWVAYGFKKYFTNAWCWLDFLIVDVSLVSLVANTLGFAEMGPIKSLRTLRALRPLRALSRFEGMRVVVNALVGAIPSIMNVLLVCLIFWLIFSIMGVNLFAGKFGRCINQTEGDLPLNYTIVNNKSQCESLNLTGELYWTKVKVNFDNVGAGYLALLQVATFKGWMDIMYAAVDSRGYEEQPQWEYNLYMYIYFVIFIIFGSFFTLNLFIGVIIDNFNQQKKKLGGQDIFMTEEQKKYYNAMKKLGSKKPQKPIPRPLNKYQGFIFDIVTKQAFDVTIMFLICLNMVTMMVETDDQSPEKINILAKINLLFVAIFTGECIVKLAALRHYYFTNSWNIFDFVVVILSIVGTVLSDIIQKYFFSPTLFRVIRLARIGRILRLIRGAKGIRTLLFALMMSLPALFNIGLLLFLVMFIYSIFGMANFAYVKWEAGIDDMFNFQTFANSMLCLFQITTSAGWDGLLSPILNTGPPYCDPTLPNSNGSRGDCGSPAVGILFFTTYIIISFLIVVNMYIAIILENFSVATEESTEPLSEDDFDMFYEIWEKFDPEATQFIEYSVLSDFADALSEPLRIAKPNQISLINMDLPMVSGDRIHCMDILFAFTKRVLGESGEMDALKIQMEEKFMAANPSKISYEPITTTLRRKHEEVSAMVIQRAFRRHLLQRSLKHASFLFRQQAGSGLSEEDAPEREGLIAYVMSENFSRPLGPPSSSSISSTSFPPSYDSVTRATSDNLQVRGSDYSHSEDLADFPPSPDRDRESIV

[11] = molecular target: histamine H3 receptor (Homo sapiens, UniProt Q9Y5N1); assay: Radioligand binding competition, histamine H3
Chain of histamine H3 receptor (Q9Y5N1 whole entry, species assumed): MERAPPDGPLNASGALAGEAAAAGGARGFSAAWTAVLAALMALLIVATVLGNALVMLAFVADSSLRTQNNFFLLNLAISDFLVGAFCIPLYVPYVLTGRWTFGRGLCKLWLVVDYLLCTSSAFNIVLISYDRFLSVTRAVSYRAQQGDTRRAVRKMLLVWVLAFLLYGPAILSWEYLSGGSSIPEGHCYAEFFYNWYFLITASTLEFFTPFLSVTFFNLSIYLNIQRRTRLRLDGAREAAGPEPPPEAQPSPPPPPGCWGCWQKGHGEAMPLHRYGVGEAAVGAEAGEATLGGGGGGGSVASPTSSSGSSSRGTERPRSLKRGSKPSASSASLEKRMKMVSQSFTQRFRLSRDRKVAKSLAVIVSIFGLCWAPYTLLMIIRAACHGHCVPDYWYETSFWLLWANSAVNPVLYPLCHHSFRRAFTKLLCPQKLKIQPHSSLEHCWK

[12] = molecular target: hERG channel (Homo sapiens, UniProt Q12809); assay: Target panel binding, hERG channel
Chain of hERG channel (Q12809 whole entry): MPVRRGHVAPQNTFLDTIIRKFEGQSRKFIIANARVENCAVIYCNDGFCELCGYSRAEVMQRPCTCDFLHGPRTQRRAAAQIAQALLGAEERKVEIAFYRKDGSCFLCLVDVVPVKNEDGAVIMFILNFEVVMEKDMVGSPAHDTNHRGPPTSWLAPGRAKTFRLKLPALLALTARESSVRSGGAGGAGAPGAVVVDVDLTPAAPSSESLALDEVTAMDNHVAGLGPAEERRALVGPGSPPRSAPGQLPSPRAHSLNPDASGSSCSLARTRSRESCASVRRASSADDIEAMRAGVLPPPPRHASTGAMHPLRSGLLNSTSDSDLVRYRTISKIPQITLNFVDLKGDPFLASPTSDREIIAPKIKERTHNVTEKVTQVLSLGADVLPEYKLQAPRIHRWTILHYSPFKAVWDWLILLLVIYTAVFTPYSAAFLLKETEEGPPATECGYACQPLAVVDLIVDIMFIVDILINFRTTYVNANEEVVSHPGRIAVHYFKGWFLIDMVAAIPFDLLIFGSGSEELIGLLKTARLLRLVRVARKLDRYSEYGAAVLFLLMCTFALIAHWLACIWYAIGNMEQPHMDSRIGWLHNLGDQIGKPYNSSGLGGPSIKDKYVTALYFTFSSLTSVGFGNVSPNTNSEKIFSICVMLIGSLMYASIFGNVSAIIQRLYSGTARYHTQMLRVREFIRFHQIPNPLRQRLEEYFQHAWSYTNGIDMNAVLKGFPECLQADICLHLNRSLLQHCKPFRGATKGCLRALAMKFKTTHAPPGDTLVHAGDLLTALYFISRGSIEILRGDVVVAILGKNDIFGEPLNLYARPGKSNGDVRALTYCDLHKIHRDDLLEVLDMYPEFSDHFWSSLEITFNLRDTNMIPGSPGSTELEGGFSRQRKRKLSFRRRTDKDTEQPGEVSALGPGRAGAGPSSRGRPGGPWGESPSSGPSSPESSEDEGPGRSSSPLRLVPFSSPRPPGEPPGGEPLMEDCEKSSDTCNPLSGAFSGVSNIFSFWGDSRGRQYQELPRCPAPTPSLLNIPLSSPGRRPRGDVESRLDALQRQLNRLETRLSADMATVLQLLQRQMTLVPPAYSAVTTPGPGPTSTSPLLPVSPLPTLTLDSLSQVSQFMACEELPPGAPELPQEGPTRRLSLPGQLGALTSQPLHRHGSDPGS

[13] = tested on: BALB/c mice; assay: Porsolt forced swim test; format: in vivo; conditions: AVN-101 0.05 mg/kg IP once daily for 4 days
[14] = molecular target: 5-HT1B receptor; conditions: Table 2; cited from earlier work
[15] = molecular target: CYP2C8 (Homo sapiens, UniProt P10632); assay: Metabolism by recombinant CYP2C8; format: in vitro ADME
[16] = Caco-2 permeability; conditions: human
[17] = tested on: laboratory rabbits; assay: 30 days toxicity, rabbits; format: in vivo; conditions: 4 mg/kg PO daily
[18] = tested on: Dopaminergic receptors; assay: Radioligand competition, dopaminergic receptors; format: binding; conditions: compared to the 5-HT7 receptor
[19] = molecular target: T1, 5-HT2C receptor (Homo sapiens, UniProt P28335); assay: Radioligand binding competition, 5-HT2C; conditions: Ki
T1 sequence (P28335 33-458): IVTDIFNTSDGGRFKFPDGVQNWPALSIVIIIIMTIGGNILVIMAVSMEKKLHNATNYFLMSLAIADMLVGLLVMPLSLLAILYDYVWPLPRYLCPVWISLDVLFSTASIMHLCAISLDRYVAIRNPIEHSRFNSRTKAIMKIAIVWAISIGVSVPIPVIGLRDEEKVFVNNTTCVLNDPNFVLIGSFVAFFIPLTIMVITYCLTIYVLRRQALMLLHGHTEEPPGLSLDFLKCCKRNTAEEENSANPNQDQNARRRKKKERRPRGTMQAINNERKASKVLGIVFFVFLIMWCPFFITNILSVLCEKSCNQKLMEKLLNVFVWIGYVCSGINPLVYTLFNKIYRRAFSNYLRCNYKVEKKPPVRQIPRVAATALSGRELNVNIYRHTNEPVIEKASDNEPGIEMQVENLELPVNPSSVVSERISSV

[20] = tested on: male BALB/c mice; assay: Elevated Platform test; format: in vivo; conditions: IP; Lorazepam 0.05 mg/kg, AVN-101 0.2 mg/kg; initial 2 min
[21] = molecular target: CYP2D6 (Homo sapiens, UniProt P10635); assay: Metabolism by recombinant CYP2D6; format: in vitro ADME
[22] = molecular target: norpinephrine transporter (Homo sapiens, UniProt P23975); assay: Target panel binding, norpinephrine transporter
[23] = molecular target: Adrenergic α1B (Homo sapiens, UniProt P35368); assay: Radioligand competition, adrenergic α1B; format: binding
[24] = Pharmacokinetics in mice, IP; format: in vivo; conditions: mouse, blood
[25] = tested on: calcium channels of L type; assay: Target panel binding, calcium channel L type
[26] = tested on: Sprague Dawley rats; assay: Passive avoidance, scopolamine-induced amnesia, rats; format: in vivo; conditions: 0.05 mg/kg IP
[27] = Solubility in water; format: physicochemical; conditions: pH 7.4
[28] = Metabolism in rat microsomes; format: in vitro ADME; conditions: for Remaining quantity: AVN-101 1 μM, RLM

Chain of Adrenergic α2B (P18089 whole entry): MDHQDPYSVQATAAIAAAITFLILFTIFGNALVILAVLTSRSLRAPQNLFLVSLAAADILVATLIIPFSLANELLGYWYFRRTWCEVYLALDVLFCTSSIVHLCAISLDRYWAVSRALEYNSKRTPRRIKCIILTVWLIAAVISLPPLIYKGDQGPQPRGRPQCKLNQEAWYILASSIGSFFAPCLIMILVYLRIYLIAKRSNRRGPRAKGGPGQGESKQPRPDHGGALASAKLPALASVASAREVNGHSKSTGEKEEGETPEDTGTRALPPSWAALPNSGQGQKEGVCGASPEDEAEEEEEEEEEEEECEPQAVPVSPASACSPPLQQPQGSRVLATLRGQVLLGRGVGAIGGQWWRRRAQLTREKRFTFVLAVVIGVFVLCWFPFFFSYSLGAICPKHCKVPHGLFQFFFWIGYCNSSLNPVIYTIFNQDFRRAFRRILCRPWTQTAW

SMILES: Cc1ccc2c(c1)c1c(n2CCc2ccccc2)CCN(C)C1 [AVN-101, 2,8-dimethyl-5-penethyl-2,3,4,5-tetra-hydro-1h-pyrido[[4,3-B]]indole hydrochloride]
- Ki [1]: 0.41 to 3.6 nM
- effect on MK-801-induced amnesia ([2]; IP): dose-dependently prevented
- anti-amnesic dose ([2]; MK-801 model): 0.5 mg/kg
- optimal dose in restoration of PPI [3]: 0.1 to 0.5 mg/kg
- effect on apomorphine-induced disruption of PPI ([3]; apomorphine 20 mg/kg, Haloperidol 1 mg/kg): effective in reversing
- IC50 [4]: 0.28 nM
- affinity higher than SB-742457 [4]: ~4 orders of magnitude
- fraction of original concentration ([5]; distilled water): 97.03%
- fraction of original concentration ([5]; physiological solution pH 7.4): 99.38%
- fraction of original concentration ([5]; salt solution pH 4.0): 98.05%
- fraction of original concentration ([5]; salt solution pH 7.0): 99.95%
- QT interval [6]: 0.22 ± 0.04 s
- heart rate [6]: ca. 175 beats/min
- residual amount of original compound [7]: 68%
- Ki [8]: 1.2 to 2 nM
- remaining at 0.5 h, 2 µM [9]: 110%
- IC50 [10]: 2400 nM
- inhibition at 31.6 µM ([10]; read-out: % Inhibition at 31.6μM): 97%
- binding [11]: totally inactive; also recorded: does not bind
- binding [12]: does not bind
- decrease in immobility time [13]: comparable to that observed with either Fluoxetine or Desipramine
- Ki [14]: 720 nM
- remaining at 0.5 h, 2 µM [15]: 118%
- Papp [16]: 19 ± 1.8 ×10⁻⁶ cm/s
- Papp B→A [16]: 21 ± 2.1 ×10⁻⁶ cm/s
- body weight, plasma biochemistry markers, macro- and microscopic observations [17]: No changes
- kidney finding, one of 3 males [17]: small infarctions in cortical substance of the kidneys
- ovary finding, one of 3 females [17]: ovary hypo function
- affinity [18]: very low affinity
- Ki [19]: 1.2 to 2 nM
- duration of freezing behavior [20]: significantly reduced duration of the freezing behavior
- remaining at 0.5 h, 2 µM [21]: 0%
- binding [22]: does not bind
- Ki [23]: 9.4 nM
- Cmax ([24]; 0.05 mg/kg): 1.9 ng/mL
- Tmax ([24]; 0.05 mg/kg): 5 min
- half-life ([24]; 0.05 mg/kg): 10.5 min
- AUC ([24]; 0.05 mg/kg, AUC0 - >t, IP 0.05 mg/kg): 0.487 ng·h/mL
- AUC ([24]; 0.05 mg/kg, AUC0 - >∞, IP 0.05 mg/kg): 0.498 ng·h/mL
- Cmax ([24]; 0.2 mg/kg): 5 ng/mL
- Tmax ([24]; 0.2 mg/kg): 15 min
- half-life ([24]; 0.2 mg/kg): 58 min
- AUC ([24]; 0.2 mg/kg, AUC0 - >t, IP 0.2 mg/kg): 5.65 ng·h/mL
- AUC ([24]; 0.2 mg/kg, AUC0 - >∞, IP 0.2 mg/kg): 6.08 ng·h/mL
- Cmax ([24]; 1 mg/kg): 23 ng/mL
- Tmax ([24]; 1 mg/kg): 15 min
- half-life ([24]; 1 mg/kg): 81 min
- AUC ([24]; 1 mg/kg, AUC0 - >t, IP 1.0 mg/kg): 25.9 ng·h/mL
- AUC ([24]; 1 mg/kg, AUC0 - >∞, IP 1.0 mg/kg): 32 ng·h/mL
- half-life ([24]; 2 mg/kg): 130 min
- Cmax ([24]; 5 mg/kg): 198 ng/mL
- Tmax ([24]; 5 mg/kg): 5 min
- concentration at 5 min ([24]; 5 mg/kg): ~650 nM
- half-life ([24]; 5 mg/kg): 136 min
- AUC ([24]; 5 mg/kg, AUC0 - >t, IP 5.0 mg/kg): 184 ng·h/mL
- AUC ([24]; 5 mg/kg, AUC0 - >∞, IP 5.0 mg/kg): 274 ng·h/mL
- binding [25]: does not bind
- reversal of pro-amnesic action of Scopolamine [26]: significantly reverse
- solubility [27]: 194 mg/mL
- k el ([28]; 1μM): 0.352
- Remaining quantity ([28]; 7.9 min): <1%
- Remaining quantity ([28]; 30 min): <1%
- half-life at 1 µM ([28]; rat, liver microsomes): 1.97 min
- k el at 1 μM ([28]; rat, liver microsomes): 0.00558 s⁻¹
- microsomal CLint at 1 µM ([28]; rat, liver microsomes): 703 µL/min/mg
